Active and inactive are the calls of the source. No cut-off for these calls is given here.
Tests used:
[1] = tested on: Lewis lung carcinoma cell line; assay: Percentage increase in lifespan of mice treated at 65 mg/kg/day on days 5, 9, 13 after intravenous inoculation of lewis lung carcinoma cells; assay type: functional, Mus musculus
Outline: (§1)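 Mice were given 10^6 Lewis lung carcinoma cells intravenously. Drug was dosed intraperitoneally on days 5, 9 and 13 as a solution in 0.1 mL of 30% v/v ethanol/water, with groups of six animals. Read-out was the percentage increase in lifespan of treated tumor-bearing mice.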

[2] = tested on: L1210; assay: Concentration to inhibit growth of murine leukemia cells in culture by 50%.; assay type: functional, cell-based; conditions: Mus musculus
Outline: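 Murine L1210 leukemia cells were grown in culture with drug for 40 h. IC50 is the drug concentration, in nM, that inhibits growth by 50%.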

[3] = tested on: Nucleic Acid; assay: Binding constant to poly[d(G-C)] by ethidium bromide displacement; assay type: nucleic-acid assay
[4] = tested on: Nucleic Acid; assay: Binding constant to poly[d(A-T)] by ethidium bromide displacement; assay type: nucleic-acid assay
[5] = tested on: P388; assay: Percentage increase in lifespan of mice treated at 100 mg/kg/day on days 1, 5, 9 after intravenous inoculation of P388 leukemia cells; assay type: functional, Mus musculus; conditions: for ILS at 100 mg/kg/day: Mus musculus, P388
[6] = tested on: Lewis lung carcinoma cell line; assay: Percentage increase in lifespan of mice treated at 100 mg/kg/day on days 5, 9, 13 after intravenous up to the toxic dose levels tested; assay type: functional, organism-based; conditions: Mus musculus
Outline: (§2)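 Mice were inoculated intravenously with 10^6 Lewis lung carcinoma cells. Drug was given ip in 30% v/v ethanol/water on days 5, 9 and 13. ILS is the percentage increase in lifespan at the optimal dose, with six animals per group.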

[7] = tested on: Lewis lung carcinoma cell line; assay: Percentage increase in lifespan of mice treated at 100 mg/kg/day on days 5, 9, 13 after intravenous inoculation of lewis lung carcinoma cells; assay type: functional, Mus musculus; outline: as §1
[8] = tested on: P388; assay: Percentage increase in lifespan of mice treated at 65 mg/kg/day on days 1, 5, 9 after intraperitoneal up to the toxic dose levels tested; conditions: Mus musculus
[9] = tested on: P388; assay: Percentage increase in lifespan of mice treated at 100 mg/kg/day on days 1, 5, 9 after intraperitoneal inoculation of P388 leukemia cells
[10] = tested on: P388; assay: Percentage increase in lifespan of mice treated at 45 mg/kg/day on days 1, 5, 9 after intraperitoneal up to the toxic dose levels tested; conditions: Mus musculus
[11] = tested on: Lewis lung carcinoma cell line; assay: Percentage increase in lifespan of mice treated at 65 mg/kg/day on days 5, 9, 13 after intravenous up to the toxic dose levels tested; assay type: functional, organism-based; conditions: Mus musculus; outline: as §2
[12] = pKa determined in aqueous solutions spectrophotometrically
[13] = tested on: P388; assay: Percentage increase in lifespan of mice treated at 65 mg/kg/day on days 1, 5, 9 after […] up to the toxic dose levels tested; assay type: functional, organism-based; conditions: Mus musculus
Outline: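 Mice were inoculated intraperitoneally with 10^6 P388 leukemia cells. Drug was given ip in 30% v/v ethanol/water on days 1, 5 and 9. ILS is the percentage increase in lifespan of treated over untreated tumor-bearing animals at the optimal dose, with six animals per group. Values above 20% count as significant, and long-term survivors were scored at 50 days.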

[14] = tested on: P388; assay: Percentage increase in lifespan of mice treated at 150 mg/kg/day on days 1, 5, 9 after intraperitoneal up to the toxic dose levels tested; conditions: Mus musculus
[15] = tested on: Lewis lung carcinoma cell line; assay: Percentage increase in lifespan of mice treated at 150 mg/kg/day on days 5, 9, 13 after intravenous inoculation of lewis lung carcinoma cells; assay type: functional, Mus musculus; outline: as §1
[16] = tested on: P388; assay: Percentage increase in lifespan of mice treated at 225 mg/kg/day on days 1, 5, 9 after intraperitoneal inoculation of P388 leukemia cells
[17] = tested on: P388; assay: Percentage increase in lifespan of mice treated at 100 mg/kg/day on days 1, 5, 9 after intraperitoneal up to the toxic dose levels tested; conditions: Mus musculus
[18] = tested on: P388; assay: Percentage increase in lifespan of mice treated at 65 mg/kg/day on days 1, 5, 9 after intraperitoneal inoculation of P388 leukemia cells
[19] = tested on: Nucleic Acid; assay: Binding constant for poly[d(A-T)] by ethidium bromide displacement; assay type: nucleic-acid assay
[20] = tested on: Nucleic Acid; assay: Binding constant for poly[d(G-C)] by ethidium bromide displacement; assay type: nucleic-acid assay

Structure (SMILES) | IC50 [2] | Log K [3] | Log K [4] | ILS [6] | ILS [9] | other results
CN(C)CCNC(=O)c1cccc2ccc(-c3ccncc3)nc12 | 170 nM | 6.32 | 5.82 |  |  | ILS [1]: 191
CN(C)CCCNC(=O)c1cccc2ccc(-c3ccccc3)nc12 | 1140 nM | 5.62 | 5.9 | inactive |  | ILS at 100 mg/kg/day [5]: 71%
CN(C)CCNC(=O)c1cccc2ccc(-c3ccccc3)nc12 |  | 5.92 | 5.98 |  |  | ILS at 100 mg/kg/day [5]: 91%; ILS at 100 mg/kg/day ([7]; Mus musculus, Lewis lung carcinoma): 70%
O=C(NCCN1CCOCC1)c1cccc2ccc(-c3ccccc3)nc12 | 44 nM | 5.61 | 6.12 |  |  | ILS [8]: inactive
CN(C)CCNC(=O)c1cccc2ccc(-c3ccc(F)cc3)nc12 | 730 nM | 6.66 | 6.74 | inactive | 24 | 
CN(C)CCNC(=O)c1cccc2ccc(-c3ccc(NS(C)(=O)=O)cc3)nc12 | 1330 nM | 6.22 | 6.04 |  |  | ILS [10]: inactive
CN(C)CCNC(=O)c1cccc2ccc(-c3ccc(S(C)(=O)=O)cc3)nc12 | 5800 nM |  | 5.68 | inactive | 29 | 
O=C(NCCNCCO)c1cccc2ccc(-c3ccccc3)nc12 | 36 nM | 6.31 | 6.22 |  |  | ILS [8]: inactive; ILS [11]: inactive
CN(C)CCNC(=O)c1cccc2ccc(-c3ccc(I)cc3)nc12 | 400 nM | 6.87 | 6.8 | inactive | 48 | 
COc1ccc(-c2ccc3cccc(C(=O)NCCN(C)C)c3n2)cc1 | 1290 nM | 6.27 | 6.4 | inactive |  | ILS [5]: 42; pKa [12]: 3.28
CN(C)CCNC(=O)c1cccc2ccc(-c3cccnc3)nc12 | 840 nM | 6.09 | 5.81 |  | 58 | ILS [7]: 55
CN(C)CCCCCNC(=O)c1cccc2ccc(-c3ccccc3)nc12 | 1300 nM | 5.73 | 5.9 | inactive |  | ILS [13]: inactive
CN(C)CCNC(=O)c1cccc2ccc(-c3ccccc3Cl)nc12 | 8100 nM | 5.12 | 5.32 |  |  | ILS [13]: inactive
CN(C)CCCCNC(=O)c1cccc2ccc(-c3ccccc3)nc12 | 680 nM | 5.89 | 6.19 |  | 93 | 
CN(C)CCNC(=O)c1cccc2ccc(-c3ccc([N+](=O)[O-])cc3)nc12 | 290 nM | 6.13 | 6.28 |  |  | ILS [5]: 58; ILS [1]: 85
CN(C)CCNC(=O)c1cccc2ccc(-c3ccc(-c4ccccc4)cc3)nc12 | 1290 nM | 6.96 | 6.88 |  |  | ILS [14]: inactive
CN(C)CCNC(=O)c1cccc2ccc(-c3ccc(N)cc3)nc12 | 200 nM | 6.96 | 6.42 |  | 28 | ILS [15]: 59
Br.Br.CN(C)CCNC(=O)c1cccc2ccc(-c3ccc(O)cc3)nc12 | 1280 nM | 6.48 | 6.3 | inactive |  | ILS [5]: 22
COc1cccc(-c2ccc3cccc(C(=O)NCCN(C)C)c3n2)c1 | 860 nM | 6.41 | 6.3 |  |  | ILS [16]: 46
CN(C)CCNC(=O)c1cccc2ccc(-c3ccc(C(F)(F)F)cc3)nc12 | 2100 nM | 6.72 | 6.64 | inactive |  | ILS [17]: inactive
CN(C)CCNC(=O)c1cccc2ccc(-c3ccc(Cl)cc3)nc12 | 1170 nM | 5.99 | 6.08 |  | 52 | ILS [1]: 45; pKa [12]: 2.42
CN(C)CCNC(=O)c1cccc2ccc(-c3ccc4ccccc4c3)nc12 | 860 nM | 7.35 | 7 |  |  | ILS [14]: inactive
CN(C)CCNC(=O)c1cccc2ccc(-c3cccc(Cl)c3)nc12 | 1200 nM | 6.47 | 6.05 |  |  | ILS [18]: 40; ILS [11]: inactive
CC(=O)Nc1ccc(-c2ccc3cccc(C(=O)NCCN(C)C)c3n2)cc1 | 600 nM |  |  |  |  | Log K [19]: 6.49; ILS [13]: inactive; Log K [20]: 7.07
CN(C)CCNC(=O)c1cccc2ccc(-c3ccc(Br)cc3)nc12 | 600 nM | 6.68 | 6.63 | inactive | 72 | 
CN(C)CCNC(=O)c1cccc2ccc(-c3ccccn3)nc12 | 1640 nM | 5.85 | 5.82 |  |  | ILS [5]: 73; ILS [7]: 84

From ChEMBL document CHEMBL1124392, “Potential antitumor agents. 57. 2-Phenylquinoline-8-carboxamides as "minimal" DNA-intercalating antitumor agents with in vivo solid tumor activity” (J Med Chem, 1989)
